# Active and inactive are the calls of the source. The rule behind the calls is not given here.
# Legend:
# [1] = target: T1, Amine oxidase [flavin-containing] A (Rattus norvegicus, UniProt P21396); assay: Inhibition of rat MAOA using 5-hydroxytryptamine as substrate pretreated for 1200 secs followed by substrate addition and measured after 3600 secs
# T1 sequence (P21396 whole entry): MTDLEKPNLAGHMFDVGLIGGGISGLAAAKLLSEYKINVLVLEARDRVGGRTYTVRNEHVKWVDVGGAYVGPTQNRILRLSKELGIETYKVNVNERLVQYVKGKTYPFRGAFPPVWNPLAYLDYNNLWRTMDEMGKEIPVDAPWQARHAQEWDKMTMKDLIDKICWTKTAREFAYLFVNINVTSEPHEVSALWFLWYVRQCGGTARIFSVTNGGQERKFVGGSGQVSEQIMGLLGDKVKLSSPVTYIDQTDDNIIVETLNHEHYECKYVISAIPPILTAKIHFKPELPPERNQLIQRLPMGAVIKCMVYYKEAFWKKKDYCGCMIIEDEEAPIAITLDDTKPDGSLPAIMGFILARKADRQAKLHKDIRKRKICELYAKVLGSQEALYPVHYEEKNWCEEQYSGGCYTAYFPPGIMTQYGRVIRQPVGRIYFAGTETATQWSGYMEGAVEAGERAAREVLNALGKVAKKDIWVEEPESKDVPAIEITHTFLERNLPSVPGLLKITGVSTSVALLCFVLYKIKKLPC
# [2] = target: T2, Amine oxidase [flavin-containing] B (Rattus norvegicus, UniProt P19643); assay: Inhibition of rat MAOB using benzylamine as substrate pretreated for 1200 secs followed by substrate addition and measured after 3600 secs
# T2 sequence (P19643 whole entry): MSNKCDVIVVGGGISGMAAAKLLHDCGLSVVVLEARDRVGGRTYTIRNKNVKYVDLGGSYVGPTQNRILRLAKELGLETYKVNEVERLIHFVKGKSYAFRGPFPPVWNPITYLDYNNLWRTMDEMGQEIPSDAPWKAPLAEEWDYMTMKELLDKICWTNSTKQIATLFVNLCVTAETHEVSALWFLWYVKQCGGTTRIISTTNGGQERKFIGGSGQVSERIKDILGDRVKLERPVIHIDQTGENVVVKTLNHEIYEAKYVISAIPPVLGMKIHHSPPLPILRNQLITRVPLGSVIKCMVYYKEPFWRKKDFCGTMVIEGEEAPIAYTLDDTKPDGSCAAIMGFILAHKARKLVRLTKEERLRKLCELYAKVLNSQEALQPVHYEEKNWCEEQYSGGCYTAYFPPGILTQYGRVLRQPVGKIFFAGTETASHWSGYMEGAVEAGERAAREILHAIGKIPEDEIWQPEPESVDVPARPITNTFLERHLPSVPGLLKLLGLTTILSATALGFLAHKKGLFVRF
# Summary of the method: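 Enzyme: liver mitochondrial MAO prepared by sucrose differential centrifugation and held in 100 mmol/L K-phosphate pH 7.9. Inhibitor pre-incubated with enzyme 1200 s at 37 °C, 5% CO2. Benzylamine was added (final 2 mmol/L; MAO final 0.15 mg/mL) and reacted 3600 s. Stopped with 10% perchloric acid. Benzaldehyde extracted into cyclohexane and read at A240. DMSO blank.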
# [3] = Acute toxicity in po dosed rat; format: organism-based; settings: in vivo
# Rattus norvegicus [4] = assay: In-vivo inhibition of MAO in rat assessed as dopamine level in brain at 20 mg/kg/day, po administered for 1 week measured post last dose by HPLC method (reference value: 0.459 +/- 0.07 ng/mg); format: functional
# Rattus norvegicus [5] = assay: In-vivo inhibition of MAO in rat assessed as 5-hydroxytryptamine level in plasma at 20 mg/kg/day, po administered for 1 week measured post last dose by HPLC method (reference value: 67.4 +/- 5.9 ng/ml); format: functional
# Rattus norvegicus [6] = assay: In-vivo inhibition of MAOA in rat brain at 20 mg/kg/day, po administered for 1 week measured post last dose; format: functional, organism-based
# Rattus norvegicus [7] = assay: In-vivo inhibition of MAO in rat assessed as 5-hydroxytryptamine level in brain at 20 mg/kg/day, po administered for 1 week measured post last dose by HPLC method (reference value: 0.211 +/- 0.03 ng/mg); format: functional
# Rattus norvegicus [8] = assay: In-vivo inhibition of MAO in rat assessed as norepinephrine level in plasma at 20 mg/kg/day, po administered for 1 week measured post last dose by HPLC method (reference value: 200 +/- 13.2 ng/ml); format: functional
# Rattus norvegicus [9] = assay: In-vivo inhibition of MAO in rat assessed as dopamine level in plasma at 20 mg/kg/day, po administered for 1 week measured post last dose by HPLC method (reference value: 121.3 +/- 10.1 ng/ml); format: functional
# Rattus norvegicus [10] = assay: In-vivo inhibition of MAO in rat assessed as norepinephrine level in brain at 20 mg/kg/day, po administered for 1 week measured post last dose by HPLC method (reference value: 1.438 +/- 0.054 ng/mg); format: functional
# Rattus norvegicus [11] = assay: In-vivo inhibition of MAOA in rat plasma at 20 mg/kg/day, po administered for 1 week measured post last dose; format: functional, organism-based
# Rattus norvegicus [12] = assay: In-vivo inhibition of MAOB in rat plasma at 20 mg/kg/day, po administered for 1 week measured post last dose; format: functional, organism-based
# Rattus norvegicus [13] = assay: In-vivo inhibition of MAOB in rat brain at 20 mg/kg/day, po administered for 1 week measured post last dose; format: functional, organism-based
IC50 [1],IC50 [2],Structure (SMILES),LD50 [3],Activity (Rattus norvegicus [4]),Activity (Rattus norvegicus [5]),inhibition (Rattus norvegicus [6]),Activity (Rattus norvegicus [7]),Activity (Rattus norvegicus [8]),Activity (Rattus norvegicus [9]),Activity (Rattus norvegicus [10]),inhibition (Rattus norvegicus [11]),inhibition (Rattus norvegicus [12]),inhibition (Rattus norvegicus [13])
24.5 µM,1610 µM,NCCCNC(=O)c1ccc(Cl)cc1,,,,,,,,,,,
,,NCCNC(=O)c1ccc(Cl)cn1 [LAZABEMIDE],1000 to 2000 mg/kg,,,,,,,,,,
790 µM,24.8 µM,O=C(NCCBr)c1ccc(Cl)cn1,,,,,,,,,,,
,783 µM,O=C(NCCN1CCOCC1)c1ccc(Cl)cc1 [MOCLOBEMIDE],,,,,,,,,,,
,,O=C(NCCO)c1ccc(Cl)cc1,3090 mg/kg,1.51 ng/mg,214.8 ng/mL,Active,0.753 ng/mg,452.7 ng/mL,379.4 ng/mL,3.73 ng/mg,Active,,
26.8 µM,895 µM,O=C(NCCBr)c1ccc(Cl)cc1,,,,,,,,,,,
,,O=C(NCO)c1ccc(Cl)cn1,3000 mg/kg,0.667 ng/mg,100.6 ng/mL,,0.469 ng/mg,569.2 ng/mL,201.3 ng/mL,4.12 ng/mg,,Active,Active
,,O=C(NCCO)c1ccc(Cl)cn1,3060 mg/kg,0.768 ng/mg,116.4 ng/mL,,0.515 ng/mg,628.3 ng/mL,211.6 ng/mL,4.99 ng/mg,,Active,Active
,,NCCNC(=O)c1ccc(Cl)cc1,2810 mg/kg,1.21 ng/mg,150.4 ng/mL,Active,0.613 ng/mg,440.4 ng/mL,307.5 ng/mL,3.13 ng/mg,Active,,

Structure (SMILES),IC50 [1],IC50 [2],LD50 [3],Activity (Rattus norvegicus [4]),Activity (Rattus norvegicus [5]),inhibition (Rattus norvegicus [6]),Activity (Rattus norvegicus [7]),Activity (Rattus norvegicus [8]),Activity (Rattus norvegicus [9]),Activity (Rattus norvegicus [10]),inhibition (Rattus norvegicus [11]),inhibition (Rattus norvegicus [12]),inhibition (Rattus norvegicus [13])
O=C(NCO)c1ccc(Cl)cc1,7.49 µM,1440 µM,3000 mg/kg,0.832 ng/mg,123.2 ng/mL,Active,0.545 ng/mg,436.9 ng/mL,231.1 ng/mL,2.64 ng/mg,Active,,

# — ChEMBL document CHEMBL4229548, “Design, synthesis and biological evaluation of lazabemide derivatives as inhibitors of monoamine oxidase” (Bioorg Med Chem, 2018)
